Data as given in ChEMBL document CHEMBL1145048, “Functionalized glycomers as growth inhibitors and inducers of apoptosis in human glioblastoma cells” (J Med Chem, 2003).

How the values were obtained:
[1] = Apoptosis index was determined against human glioblastoma LNZ308 cells at 25 uM after total exposure time of 24 hours; type: functional
Summary of the method: (§1)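 Cells seeded to half confluence in DMEM-10% FCS for 24 h, then held 24 h without FCS before glycomer addition in serum-free medium. At the end of the incubation, histone-associated DNA fragments (mono- and oligonucleosomes) in still-adherent cells were measured by photometric ELISA (absorbance 405 nm). Apoptosis index = absorbance of treated / untreated wells, untreated set at 1.00. Done in triplicate.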

[2] = Glycomer activity determined as growth inhibition of human glioblastoma LN18 cells; type: functional, cell-based
Summary of the method: (§2)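 Cells grown 24 h with FCS, then 24 h without FCS, then exposed to glycomers at increasing concentrations in serum-free medium for 24 h. MTT at 0.2 mg/mL was added for the last 2 h, formazan was dissolved in 0.1 N HCl/2-propanol and read at 540 nm. Growth inhibition = treated/control MTT reduction. IC50 is the concentration giving 50% inhibition from dose–response curves. Triplicate, mean ± SD.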

[3] = Apoptosis index was determined against human glioblastoma LN18 cells at 25 uM after total exposure time of 24 hours; type: functional; summary of the method: as §1
[4] = Glycomer activity determined as growth inhibition of human glioblastoma LNZ308 cells; type: functional, cell-based; summary of the method: as §2
[5] = Apoptosis index was determined against human glioblastoma LN18 cells at concentration of 25 uM after total exposure time of 24 hours; type: functional, cell-based; summary of the method: as §1
[6] = Efficacy index was evaluated as ratio of apoptosis index to MTT reduction for human glioblastoma LNZ308 cells at 22.5 uM concentration; type: functional, cell-based
Summary of the method: (§3)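 Cells grown 24 h with FCS, then deprived of FCS for 10 h, then exposed to glycomers for 12 h. In adherent cells, MTT reduction (540 nm), [3H]-thymidine incorporation (cpm) and nucleosome-fragment apoptosis index (treated vs control) were measured. Efficacy index = ratio of thymidine incorporation or apoptosis index to MTT reduction.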

[7] = Efficacy index was evaluated as ratio of apoptosis index to MTT reduction for human glioblastoma LN18 cells at 4.5 uM concentration; type: functional, cell-based; summary of the method: as §3
[8] = Efficacy index was evaluated as ratio of inhibition of DNA synthesis (3HT incorporation) to inhibition of growth(MTT) for human glioblastoma LNZ308 cells at 0 uM concentration; type: functional, cell-based; summary of the method: as §3
[9] = Efficacy index was evaluated as ratio of apoptosis index to MTT reduction for human glioblastoma LNZ308 cells at 0 uM concentration; type: functional, cell-based; summary of the method: as §3
[10] = Efficacy index was evaluated as ratio of inhibition of DNA synthesis (3HT incorporation) to inhibition of growth(MTT) for human glioblastoma LN18 cells at 4.5 uM concentration; type: functional, cell-based; summary of the method: as §3
[11] = Efficacy index was evaluated as ratio of inhibition of DNA synthesis (3HT incorporation) to inhibition of growth(MTT) for human glioblastoma LNZ308 cells at 4.5 uM concentration; type: functional, cell-based; summary of the method: as §3
[12] = Apoptosis index was determined against human glioblastoma LN18 cells at 16 uM after total exposure of 10 hours; type: functional; summary of the method: as §1
[13] = Efficacy index was evaluated as ratio of apoptosis index to MTT reduction for human glioblastoma LNZ308 cells at 4.5 uM concentration; type: functional, cell-based; summary of the method: as §3
[14] = Efficacy index was evaluated as ratio of inhibition of DNA synthesis (3HT incorporation) to inhibition of growth(MTT) for human glioblastoma LN18 cells at 0 uM concentration; type: functional, cell-based; summary of the method: as §3
[15] = Apoptosis index was determined against human glioblastoma LNZ308 cells at 16 uM and total exposure time of 10 hours; type: functional; summary of the method: as §1
[16] = Efficacy index was evaluated as ratio of apoptosis index to MTT reduction for human glioblastoma LN18 cells at 22.5 uM concentration; type: functional, cell-based; summary of the method: as §3
[17] = Efficacy index was evaluated as ratio of inhibition of DNA synthesis (3HT incorporation) to inhibition of growth(MTT) for human glioblastoma LN18 cells at 22.5 uM concentration; type: functional, cell-based; summary of the method: as §3
[18] = Efficacy index was evaluated as ratio of inhibition of DNA synthesis (3HT incorporation) to inhibition of growth(MTT) for human glioblastoma LNZ308 cells at 22.5 uM concentration; type: functional, cell-based; summary of the method: as §3
[19] = Efficacy index was evaluated as ratio of apoptosis index to MTT reduction for human glioblastoma LN18 cells at 0 uM concentration; type: functional, cell-based; summary of the method: as §3
[20] = Efficacy index was evaluated as ratio of inhibition of DNA synthesis (3HT incorporation) to inhibition of growth(MTT) for human glioblastoma LNZ308 cells at 11.3 uM concentration; type: functional, cell-based; summary of the method: as §3
[21] = Efficacy index was evaluated as ratio of apoptosis index to MTT reduction for human glioblastoma LNZ308 cells at 11.3 uM concentration; type: functional, cell-based; summary of the method: as §3
[22] = Efficacy index was evaluated as ratio of apoptosis index to MTT reduction for human glioblastoma LN18 cells at 11.3 uM concentration; type: functional, cell-based; summary of the method: as §3
[23] = Efficacy index was evaluated as ratio of inhibition of DNA synthesis (3HT incorporation) to inhibition of growth(MTT) for human glioblastoma LN18 cells at 11.3 uM concentration; type: functional, cell-based; summary of the method: as §3

SMILES | IC50 ([2]; Homo sapiens, LN-18) | IC50 ([4]; Homo sapiens, LNZ308) | further results
C=CCO[C@H]1[C@H](O)[C@H](COS(=O)(=O)c2cccc(C(F)(F)F)c2)O[C@@H](Oc2ccc(I)cc2)[C@H]1OC(=O)C(C)C | 12.5 µM | 8.5 µM | Apoptosis index [1]: 1.09; Apoptosis index [3]: 1.1
C=CCOC1C(O)C(CNS(=O)(=O)c2cccc(C(F)(F)F)c2)OC(Oc2ccc(I)cc2)C1OC(=O)C(C)C (stereo not drawn) | 12.5 µM | 7.5 µM | 
C=CCO[C@H]1[C@H](O)[C@H](COCc2ccccc2)O[C@@H](Oc2ccc(I)cc2)[C@H]1OC(=O)C(C)C | > 50 µM | > 50 µM | 
C=CCO[C@H]1[C@H](O)[C@H](COCc2ccccc2)O[C@@H](Oc2ccc(OC)cc2)[C@H]1OC(C)=O | > 50 µM | > 50 µM | 
C=CCO[C@H]1[C@H](O)[C@H](COS(=O)(=O)c2cccc(C(F)(F)F)c2)O[C@H](Oc2ccc(I)cc2)[C@@H]1OC(=O)CCC | 25 µM | 42 µM | 
C=CCOC1C(O)C(CNS(=O)(=O)c2cccc(C(F)(F)F)c2)OC(Oc2ccc(I)cc2)C1OC(=O)CCC (stereo in doubt; 17a) |  |  | IC50 ([2]; ln18): 25 µM; IC50 ([4]; lnz308): 26 µM
C=CCO[C@H]1[C@H](O)[C@H](COS(=O)(=O)c2cccc(C(F)(F)F)c2)O[C@@H](Oc2ccc(I)cc2)[C@H]1OC(=O)CCC (stereo in doubt; 16a) | 40 µM | 29 µM | 
CCCO[C@@H]1[C@H](O)[C@H](Oc2ccccc2)O[C@@H](COCc2ccccc2)[C@H]1O | > 50 µM | > 50 µM | Apoptosis index [5]: 1.29
CCCO[C@H]1[C@H](O)[C@H](COS(=O)(=O)c2cccc(C(F)(F)F)c2)O[C@@H](Oc2ccccc2)[C@H]1OC(=O)CCC | > 50 µM | > 50 µM | 
CCCC(=O)O[C@@H]1[C@H](Oc2ccc(I)cc2)O[C@@H](COS(=O)(=O)c2cccc(C(F)(F)F)c2)[C@@H](O)[C@@H]1OC | 26 µM | 22 µM | 
C=CCO[C@H]1[C@H](O)[C@H](COS(=O)(=O)c2cccc(C(F)(F)F)c2)O[C@@H](Oc2ccc(Br)cc2)[C@H]1OC(=O)CCC | > 50 µM | > 50 µM | 
C=CCO[C@H]1[C@H](O)[C@H](COS(=O)(=O)c2cccc(C(F)(F)F)c2)O[C@@H](Oc2ccc(I)cc2)[C@H]1OC(=O)CC | 7 µM | 11.5 µM | Efficacy index [6]: 5.09; Efficacy index [7]: 1.19; Efficacy index [8]: 9.79; Efficacy index [9]: 0.95; Efficacy index [10]: 4.87; Efficacy index [11]: 5; Apoptosis index [12]: 3.82; Efficacy index [13]: 0.99; Efficacy index [14]: 16.2; Apoptosis index [15]: 8.97; Efficacy index [16]: 9.6; Efficacy index [17]: 0.3; Efficacy index [18]: 0.24; Efficacy index [19]: 0.93; Efficacy index [20]: 1.23; Efficacy index [21]: 2.03; Efficacy index [22]: 3.51; Efficacy index [23]: 0.23
C=CCO[C@H]1[C@H](O)[C@H](COS(=O)(=O)c2cccc(C(F)(F)F)c2)O[C@@H](Oc2ccc(I)cc2)[C@H]1OC(C)=O | 12.5 µM | 13 µM | 
C=CCO[C@H]1[C@H](O)[C@H](COCc2ccccc2)O[C@@H](Oc2ccc(Br)cc2)[C@H]1OC(=O)CCC | > 50 µM | > 50 µM | 
CO[C@@H]1[C@H](O)[C@H](Oc2ccc(I)cc2)O[C@@H](COS(=O)(=O)c2cccc(C(F)(F)F)c2)[C@H]1O | > 50 µM | > 50 µM | 
C=CCO[C@H]1[C@H](O)[C@H](COS(=O)(=O)c2cccc(C(F)(F)F)c2)O[C@@H](Oc2ccc(I)cc2)[C@H]1OC(=O)CCc1ccccc1 | > 50 µM | > 50 µM | 
